Source: ChEMBL document CHEMBL1141940, “N-[(3S)-1-benzylpyrrolidin-3-yl]-(2-thienyl)benzamides: human dopamine D4 ligands with high affinity for the 5-HT2A receptor” (Bioorg Med Chem Lett, 2005)

What was measured:
D(4) dopamine receptor = biological target: T1, D(4) dopamine receptor (Homo sapiens, UniProt P21917); test: Displacement of [3H]spiperone from cloned human dopamine D4.2 receptor in […] cells; assay type: cell-based
T1 sequence (P21917 whole entry): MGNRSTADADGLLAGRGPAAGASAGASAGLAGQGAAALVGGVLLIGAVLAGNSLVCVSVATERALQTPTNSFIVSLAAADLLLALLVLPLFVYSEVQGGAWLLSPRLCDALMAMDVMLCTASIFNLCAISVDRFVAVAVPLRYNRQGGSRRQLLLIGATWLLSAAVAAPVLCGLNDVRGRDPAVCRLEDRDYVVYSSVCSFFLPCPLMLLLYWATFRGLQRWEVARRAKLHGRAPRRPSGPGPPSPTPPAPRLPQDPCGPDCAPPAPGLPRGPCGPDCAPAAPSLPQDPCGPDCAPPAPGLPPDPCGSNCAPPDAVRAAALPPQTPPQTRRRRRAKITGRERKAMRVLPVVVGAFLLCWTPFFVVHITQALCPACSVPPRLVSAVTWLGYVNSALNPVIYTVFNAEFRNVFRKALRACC
Procedure, shortened: (§1)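 […] cells stably transfected with cloned receptor: hD4 (D4.2 subtype) with [3H]spiperone, h5-HT2A with [3H]ketanserin. Non-specific binding was defined with methysergide. Ki came from Cheng–Prusoff conversion and is the mean of at least two independent determinations ± SEM.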

D(2) dopamine receptor [1] = biological target: T2, D(2) dopamine receptor (Homo sapiens, UniProt P14416); test: Displacement of [3H]spiperone from human dopamine D2(short) receptor in rat pituitary GH4C1 cells; assay type: cell-based, Pituitary gland cell
Procedure, shortened: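 Rat pituitary GH4C1 cells stably expressing cloned hD2 (short isoform), with [3H]spiperone displacement. Non-specific binding was defined with […]. Ki was calculated by Cheng–Prusoff transformation.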

[2] = biological target: T3, Adrenergic receptor alpha-1 (Rattus norvegicus, UniProt P15823+P23944+P43140); test: Displacement of 7-methoxy-[3H]prazosin from adrenergic alpha-1 receptor in rat frontal cortex tissue; assay type: tissue-based
T3 sequence (P15823 whole entry): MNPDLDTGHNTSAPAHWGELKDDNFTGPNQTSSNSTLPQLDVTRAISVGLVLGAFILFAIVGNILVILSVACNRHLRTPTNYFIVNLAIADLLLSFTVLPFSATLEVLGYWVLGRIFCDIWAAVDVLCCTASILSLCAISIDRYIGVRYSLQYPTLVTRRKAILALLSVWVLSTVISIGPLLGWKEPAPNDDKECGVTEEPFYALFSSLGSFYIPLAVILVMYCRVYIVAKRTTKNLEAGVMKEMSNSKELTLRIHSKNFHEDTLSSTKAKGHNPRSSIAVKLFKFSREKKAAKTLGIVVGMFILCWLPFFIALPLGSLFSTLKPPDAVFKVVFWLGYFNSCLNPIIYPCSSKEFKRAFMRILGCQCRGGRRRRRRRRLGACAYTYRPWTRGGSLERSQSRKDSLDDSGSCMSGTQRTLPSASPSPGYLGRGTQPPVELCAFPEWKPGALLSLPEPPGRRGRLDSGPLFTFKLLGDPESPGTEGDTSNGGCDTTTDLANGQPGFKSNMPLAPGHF
T3 sequence (P23944 whole entry): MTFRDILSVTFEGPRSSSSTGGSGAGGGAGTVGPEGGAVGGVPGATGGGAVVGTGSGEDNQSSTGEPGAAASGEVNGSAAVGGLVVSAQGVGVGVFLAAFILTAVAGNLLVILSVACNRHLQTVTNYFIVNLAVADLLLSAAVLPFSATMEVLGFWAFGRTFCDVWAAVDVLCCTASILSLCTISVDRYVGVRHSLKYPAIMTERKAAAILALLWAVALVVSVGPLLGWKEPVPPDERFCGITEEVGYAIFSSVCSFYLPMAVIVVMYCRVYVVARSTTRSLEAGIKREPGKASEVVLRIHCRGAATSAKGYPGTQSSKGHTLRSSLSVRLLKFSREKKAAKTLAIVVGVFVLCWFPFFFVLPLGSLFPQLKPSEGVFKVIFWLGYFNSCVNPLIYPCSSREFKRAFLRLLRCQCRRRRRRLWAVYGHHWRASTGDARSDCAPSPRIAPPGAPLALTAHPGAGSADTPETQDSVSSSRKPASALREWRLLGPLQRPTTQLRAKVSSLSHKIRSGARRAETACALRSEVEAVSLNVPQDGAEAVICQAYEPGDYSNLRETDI
T3 sequence (P43140 whole entry): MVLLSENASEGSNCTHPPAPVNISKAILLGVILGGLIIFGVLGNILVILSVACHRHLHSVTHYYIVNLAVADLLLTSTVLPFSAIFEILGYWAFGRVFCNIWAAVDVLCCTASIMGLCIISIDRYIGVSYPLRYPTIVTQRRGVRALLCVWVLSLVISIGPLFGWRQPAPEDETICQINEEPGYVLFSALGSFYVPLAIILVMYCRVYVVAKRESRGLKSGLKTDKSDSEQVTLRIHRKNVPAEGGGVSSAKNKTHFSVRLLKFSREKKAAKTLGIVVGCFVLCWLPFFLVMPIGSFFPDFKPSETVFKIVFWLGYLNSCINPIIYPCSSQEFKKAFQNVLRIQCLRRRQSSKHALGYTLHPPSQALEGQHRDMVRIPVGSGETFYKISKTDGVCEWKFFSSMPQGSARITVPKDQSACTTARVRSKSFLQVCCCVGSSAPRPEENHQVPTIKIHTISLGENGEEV
Procedure, shortened: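 Rat frontal cortex tissue as receptor source, with 7-methoxy-[3H]prazosin as radioligand. Non-specific binding was defined with […]. Ki was obtained by Cheng–Prusoff transformation and reported as the mean of at least two independent determinations ± SEM.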

[3] = biological target: T4, 5-hydroxytryptamine receptor 2A (Homo sapiens, UniProt P28223); test: Displacement of [3H]ketanserin from cloned human 5HT2A receptor in […] cells; assay type: cell-based; procedure, shortened: as §1
[4] = biological target: T4, 5-hydroxytryptamine receptor 2A; test: Inhibitory activity against cloned human 5HT2A receptor in […] cells at 100 nM; assay type: cell-based
D(2) dopamine receptor [5] = biological target: T2, D(2) dopamine receptor; test: Inhibitory activity against human dopamine D2(short) receptor in rat pituitary GH4C1 cells at 100 nM; assay type: cell-based; conditions: Pituitary gland cell
[6] = biological target: T5, Adrenergic receptor alpha-1 (Rattus norvegicus) (UniProt P15823+P23944+P43140); test: Inhibitory activity against adrenergic alpha-1 receptor in rat frontal cortex tissue at 1 uM; assay type: tissue-based
[7] = biological target: T5, Adrenergic receptor alpha-1 (Rattus norvegicus); test: Inhibitory activity against adrenergic alpha1 receptor in rat frontal cortex tissue at 100 nM; assay type: tissue-based

T4 sequence (P28223 whole entry): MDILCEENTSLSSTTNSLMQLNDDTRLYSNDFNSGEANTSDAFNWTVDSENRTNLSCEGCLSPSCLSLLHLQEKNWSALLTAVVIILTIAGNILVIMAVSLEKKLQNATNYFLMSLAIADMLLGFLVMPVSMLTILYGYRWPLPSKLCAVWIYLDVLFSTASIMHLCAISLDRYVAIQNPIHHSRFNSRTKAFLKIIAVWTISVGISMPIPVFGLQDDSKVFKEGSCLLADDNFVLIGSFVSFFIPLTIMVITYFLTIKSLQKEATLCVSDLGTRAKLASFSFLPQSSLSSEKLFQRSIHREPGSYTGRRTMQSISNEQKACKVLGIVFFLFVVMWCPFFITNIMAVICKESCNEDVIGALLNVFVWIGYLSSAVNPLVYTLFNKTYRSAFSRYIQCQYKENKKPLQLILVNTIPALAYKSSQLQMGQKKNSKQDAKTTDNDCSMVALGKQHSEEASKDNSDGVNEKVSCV
T2 sequence (P14416 whole entry, canonical isoform): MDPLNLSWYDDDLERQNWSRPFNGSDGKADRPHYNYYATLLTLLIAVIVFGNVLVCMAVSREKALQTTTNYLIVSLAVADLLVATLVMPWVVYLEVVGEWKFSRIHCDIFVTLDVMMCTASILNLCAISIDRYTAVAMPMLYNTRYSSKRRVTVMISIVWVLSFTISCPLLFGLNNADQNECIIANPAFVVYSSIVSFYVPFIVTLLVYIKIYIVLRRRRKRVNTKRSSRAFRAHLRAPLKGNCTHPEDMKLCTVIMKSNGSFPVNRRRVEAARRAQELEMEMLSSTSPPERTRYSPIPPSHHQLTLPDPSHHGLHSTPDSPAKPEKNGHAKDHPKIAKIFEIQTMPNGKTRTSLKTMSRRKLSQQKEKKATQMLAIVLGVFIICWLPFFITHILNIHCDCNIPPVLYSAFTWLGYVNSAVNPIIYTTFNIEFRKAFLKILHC

Compound | Ki (D(4) dopamine receptor) | Ki (D(2) dopamine receptor [1]) | Ki [2] | Ki [3] | inhibition [4] | inhibition (D(2) dopamine receptor [5]) | inhibition [6] | inhibition [7]
COc1cccc(CN2CC[C@H](NC(=O)c3ccc(-c4cccs4)cc3)C2)c1 | 14 nM | 4460 nM | 920 nM | 22 nM | – | – | – | –
O=C(N[C@H]1CCN(Cc2ccc(C(F)(F)F)cc2)C1)c1cccc(-c2cccs2)c1 | 21 nM | 1300 nM | 360 nM | 740 nM | – | – | – | –
O=C(N[C@H]1CCN(Cc2ccc3c(c2)OCO3)C1)c1ccc(-c2cccs2)cc1 | 7 nM | 1800 nM | 400 nM | – | 89% | – | – | –
O=C(N[C@H]1CCN(Cc2ccc(F)cc2)C1)c1ccc(-c2cccs2)cc1 | 5 nM | 1500 nM | 420 nM | 14 nM | – | – | – | –
O=C(N[C@H]1CCN(Cc2ccc(Cl)cc2)C1)c1cccc(-c2cccs2)c1 | 16 nM | 230 nM | 220 nM | 1100 nM | – | – | – | –
Cc1ccc(CN2CC[C@H](NC(=O)c3cccc(-c4cccs4)c3)C2)cc1 | 4 nM | 60 nM | 80 nM | 610 nM | – | – | – | –
O=C(N[C@H]1CCN(Cc2ccccc2)C1)c1cccc(-c2cccs2)c1 | – | – | – | 460 nM | – | – | – | –
O=C(N[C@H]1CCN(Cc2ccc(OC(F)(F)F)cc2)C1)c1ccc(-c2cccs2)cc1 | 78 nM | – | 16000 nM | 140 nM | – | 7% | – | –
O=C(N[C@H]1CCN(Cc2ccccc2F)C1)c1ccc(-c2cccs2)cc1 | 33 nM | 38000 nM | 6900 nM | – | 89% | – | – | –
O=C(N[C@H]1CCN(Cc2ccccc2)C1)c1ccc(-c2cccs2)cc1 | – | – | – | 1.8 nM | – | – | – | –
O=C(N[C@H]1CCN(Cc2ccc(C(F)(F)F)cc2)C1)c1ccc(-c2cccs2)cc1 | 14 nM | – | – | 130 nM | – | 7% | 2% | –
O=C(N[C@H]1CCN(Cc2ccc(OC(F)(F)F)cc2)C1)c1cccc(-c2cccs2)c1 | 52 nM | 500 nM | 1200 nM | 5600 nM | – | – | – | –
O=C(N[C@H]1CCN(Cc2ccc(Cl)c(Cl)c2)C1)c1ccc(-c2cccs2)cc1 | 15 nM | 29000 nM | 5000 nM | 22 nM | – | – | – | –
O=C(N[C@H]1CCN(Cc2ccc(F)c(F)c2)C1)c1ccc(-c2cccs2)cc1 | 14 nM | 18000 nM | 10000 nM | 16 nM | – | – | – | –
O=C(N[C@H]1CCN(Cc2cccc(C(F)(F)F)c2)C1)c1ccc(-c2cccs2)cc1 | 22 nM | – | – | – | 76% | 0% | – | 0%
